Screens as filed in PubChem BioAssay.
Compounds with a hit are over-represented: about 2.1% of the library has one in this group of screens.
CXCR6 inh = CXCR6 (human) receptor inhibition | O00574 | CHO-K1 PathHunter CXCR6 beta-arrestin, luminescence | inhibition, % at 20 µM | actives 0.36% (n = 360,000); in the data active means inhibition above about 34%, passing the limit was not always enough;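 further: antagonist mode with CXCL16 agonist at 10 nM final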
EBI2 antag = blocks human EBI2 receptor beta-arrestin signaling; P32249; EBI2 beta-arrestin recruitment, luminescence, 7a,25-OHC stimulated; inhibition, % at 5 µM; actives 0.81% (n = 360,000); AID 651636; in the data active means inhibition above about 38%;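 further: enzyme fragment complementation signal reports receptor beta-arrestin coupling in cells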
APJ antagonist = APJ receptor antagonism; P35414; CHO-K1 APJ beta-arrestin complementation, luminescence; inhibition, % at 20 µM; actives 0.32% (n = 330,000);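 active means inhibition above about 40% at 20 µM, limit read from the data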;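 further: cells challenged with 10 nM apelin-13 agonist together with compound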
APJ agonist = APJ receptor agonism; actives 0.11% (n = 330,000); CHO-K1 APJ PathHunter beta-arrestin, luminescence; 0% DMSO wells, 100% apelin; P35414; activation, % at 20 µM; AID 2520;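 active means activation more than six SD over the plate average, tested at 20 µM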
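Material: engineered CHO-K1 APJ arrestin reporter cells; amount: 1000 CHO-K1 reporter cells seeded per well; incubation: compound stimulation 90 min at 25 °C, detection 60 min; signal: luminescent beta-gal fragment complementation, chemiluminescent substrate; read-out basis: APJ agonist activity; controls: DMSO-only wells as negative, 10 nM Apelin-13 as positive control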
HTR2A ag = agonists of mouse serotonin 5-HT2A receptor (HTR2A); actives 0.66% (n = 360,000); activation, % at 7.6 µM; AID 624169; CHO-K1 mHTR2A beta-arrestin complementation, luminescence; percent of 30 µM serotonin response; P35363;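 active means activation above a run cutoff, the mean activation of all tested compounds plus 3 SD, cut at about 14% in these data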
CCR6 antagonist = antagonists of human CCR6 receptor; P51684; CHO-K1 CCR6 PathHunter beta-arrestin, luminescence, CCL20-stimulated; inhibition, % at 20 µM; actives 0.49% (n = 340,000); AID 493098;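 active means compounds whose inhibition of the agonist-driven luminescence signal at 20 µM reaches about 50%, limit read from the data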;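 further: cells stimulated with CCL20 at 14 nM final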
Target sequence (P51684 whole entry, looked up): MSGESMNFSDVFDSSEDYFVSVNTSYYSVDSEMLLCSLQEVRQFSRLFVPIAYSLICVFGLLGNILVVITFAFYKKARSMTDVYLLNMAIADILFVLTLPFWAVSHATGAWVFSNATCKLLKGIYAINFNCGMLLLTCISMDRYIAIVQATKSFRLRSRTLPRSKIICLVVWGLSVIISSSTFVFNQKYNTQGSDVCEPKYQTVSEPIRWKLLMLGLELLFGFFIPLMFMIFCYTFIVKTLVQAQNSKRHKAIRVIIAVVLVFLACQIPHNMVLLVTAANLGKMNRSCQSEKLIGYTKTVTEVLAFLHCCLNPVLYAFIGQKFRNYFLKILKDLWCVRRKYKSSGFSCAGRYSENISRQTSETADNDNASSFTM
OPRM1 ag = activates human mu opioid receptor in HTR2A counterscreen; shares compounds with HTR2A ag; U2OS OPRM1 beta-arrestin PathHunter, luminescence; DMSO 0%, DAMGO 9.3 µM 100%; activation, % at 9.3 µM; actives 5.3% (n = 2,300);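 active means mean activation above the mean of DMSO-only wells plus 3 SD, cut at about 0.5% in these data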
HTR2A ag conf = confirmation of mouse HTR2A serotonin receptor agonists; shares compounds with HTR2A ag; CHO-K1 PathHunter beta-arrestin recruitment, luminescence; DMSO 0%, 30 µM serotonin 100%; activation, % at 7.6 µM; actives 19% (n = 2,300);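 active means mean activation across triplicates above the hit threshold derived in the original primary screen, cut at about 15% in these data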
Large screens that a line does not name were inactive (follow-up assays come after a bar, where shown); ! = a repeat was not active.

CCC(C)(C)C(=O)Nc1cc([N+](=O)[O-])ccc1Cl	none
c1ccc(NN=C(c2ccccc2)c2cccs2)cc1	none (no result: APJ antagonist, APJ agonist, CCR6 antagonist)
COc1cc(NC(=O)CCc2nnc3ccc(N4CCCCC4)nn23)cc(OC)c1OC	HTR2A ag 16 | OPRM1 ag inactive | HTR2A ag conf inactive
CCCCN(C(=O)Cc1ccc(S(=O)(=O)N2CCOCC2)s1)c1c(N)n(CCCC)c(=O)[nH]c1=O	none
CC(C)(C)c1ccc(C(=O)Nc2ccccc2Cl)cc1	none
Cc1ccc(F)c(C(=O)N2CCCC(C)(C(=O)NS(=O)(=O)C3CC3)C2)c1F (centres undefined)	none (no result: APJ antagonist, APJ agonist, CCR6 antagonist)
Cc1[nH]c(=O)nc(SCc2ccc(Cl)c(Cl)c2)c1C#N	HTR2A ag 15 | OPRM1 ag 0.8 | HTR2A ag conf inactive
CC(C)N1C(=O)CCC1C(=O)NCc1cccs1 (centres undefined)	HTR2A ag 23 | OPRM1 ag inactive | HTR2A ag conf inactive
Cc1ccc(N2CC(=O)N(c3ccc(C)cc3)CC2=O)cc1	none
Cc1cccc(NS(=O)(=O)c2ccc(C)c(C(=O)N(C)C)c2)c1	none
O=[N+]([O-])c1cccc2cnccc12	HTR2A ag 15 (no result: APJ antagonist, APJ agonist) | OPRM1 ag inactive | HTR2A ag conf inactive
O=C(Nc1ccc(Cl)cc1)Nc1nc(-c2ccccc2O)cs1	HTR2A ag 14 | OPRM1 ag inactive | HTR2A ag conf inactive
COc1ccccc1CNC(=O)COC(=O)Cc1ccc(Br)cc1	HTR2A ag 16 | OPRM1 ag inactive | HTR2A ag conf inactive
CCOC(=O)C1=C(C)c2ccccc2N(C(=O)OC)C1(C)C(=O)OCC (centres undefined)	none (no result: APJ antagonist, APJ agonist)
CC(C)(C)SCCNC(=O)COc1ccc(Cl)cc1	none
O=C(NCC1CCCCC1)c1cc(S(=O)(=O)N2CCOCC2)ccc1F	HTR2A ag 15 | OPRM1 ag inactive | HTR2A ag conf inactive
COc1ccc(CN(C)C(=O)c2ccc(NS(=O)(=O)c3ccc(C)c([N+](=O)[O-])c3)cc2)c(OC)c1OC	HTR2A ag 18 | OPRM1 ag inactive | HTR2A ag conf inactive
Cn1c(SCC(=O)NCC2CCCO2)nnc1-c1c[nH]c2ccccc12 (centres undefined)	HTR2A ag 36.7 | OPRM1 ag inactive | HTR2A ag conf inactive
O=C1Nc2ccc(Br)cc2/C1=C/C1CC=CCC1 (centres undefined)	none
O=C1CC(N2CCN(c3ccc(Cl)c(Cl)c3)CC2)C(=O)N1 (centres undefined)	HTR2A ag 19 | OPRM1 ag 1.6 | HTR2A ag conf 18
COc1ccc(CN2CCS(=O)(=O)CC2)cc1OC	none
COc1ccc(Nc2c(-c3ccc(F)cc3)nc3nc(C)cc(C)n23)cc1	none (no result: APJ antagonist, APJ agonist, CCR6 antagonist)
COc1ccc(-n2nc(C(=O)NCC(=O)N3CCC(C)CC3)c3ccccc3c2=O)cc1	HTR2A ag 15 | OPRM1 ag inactive | HTR2A ag conf inactive
COc1ccc(/C=C/C(=O)NCC(=O)N/N=C/c2cccnc2)cc1	none
COc1cccc(C(=O)NC(=S)Nc2ccc([N+](=O)[O-])cc2C)c1	none
O=c1cc(C(F)(F)F)nc(SCc2cccc3ccccc23)[nH]1	HTR2A ag 18 | OPRM1 ag inactive | HTR2A ag conf inactive
O=C(COc1ccccc1Cl)N1CCN(c2ccc([N+](=O)[O-])c(N3CCCCC3)c2)CC1	none
C[C@@H]1CN[C@H](CCO)/C1=C\c1ccccc1	HTR2A ag 16 (no result: APJ antagonist, APJ agonist) | OPRM1 ag inactive | HTR2A ag conf inactive
CCOC(=O)C(=CNc1ncccc1C)C(=O)OCC	HTR2A ag 22.9 | OPRM1 ag inactive | HTR2A ag conf inactive
COc1cc(C(=O)O)c2ccccc2n1	none
